{"source": "ChEMBL document CHEMBL4411315", "about": "“Discovery of Novel Dual Histone Deacetylase and Mammalian Target of Rapamycin Target Inhibitors as a Promising Strategy for Cancer Therapy” (J Med Chem, 2019)", "key": {"[1]": {"tested_on": "HCT-116", "assay": "Antiproliferative activity against human HCT116 cells after 72 hrs by MTT assay", "assay_type": "functional, cell-based", "details": "HCT-116, 72 h"}, "[2]": {"molecular_target": "Histone deacetylase 2 (Homo sapiens, UniProt Q92769)", "sequence (Q92769 whole entry)": "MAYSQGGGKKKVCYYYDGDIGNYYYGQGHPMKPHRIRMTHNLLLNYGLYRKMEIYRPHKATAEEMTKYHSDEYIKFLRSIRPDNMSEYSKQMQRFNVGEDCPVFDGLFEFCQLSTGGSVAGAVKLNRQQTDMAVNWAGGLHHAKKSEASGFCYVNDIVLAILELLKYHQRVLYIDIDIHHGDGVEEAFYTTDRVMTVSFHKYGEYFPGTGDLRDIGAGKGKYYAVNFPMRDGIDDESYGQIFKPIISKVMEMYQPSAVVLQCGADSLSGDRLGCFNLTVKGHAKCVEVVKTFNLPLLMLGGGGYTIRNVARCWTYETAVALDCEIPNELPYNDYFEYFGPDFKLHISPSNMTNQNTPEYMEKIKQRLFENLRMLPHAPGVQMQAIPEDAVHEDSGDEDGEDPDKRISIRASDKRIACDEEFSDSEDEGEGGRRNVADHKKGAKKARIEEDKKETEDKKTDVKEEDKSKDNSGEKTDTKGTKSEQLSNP", "assay": "Inhibition of recombinant full length human HDAC2 expressed in baculovirus expression system using Ac-peptide-AMC as substrate preincubated for 15 mins followed by substrate addition and measured after 1 hr by fluorescence assay"}, "[3]": {"molecular_target": "Protein deacetylase HDAC6 (Homo sapiens, UniProt Q9UBN7)", "sequence (Q9UBN7 whole entry)": "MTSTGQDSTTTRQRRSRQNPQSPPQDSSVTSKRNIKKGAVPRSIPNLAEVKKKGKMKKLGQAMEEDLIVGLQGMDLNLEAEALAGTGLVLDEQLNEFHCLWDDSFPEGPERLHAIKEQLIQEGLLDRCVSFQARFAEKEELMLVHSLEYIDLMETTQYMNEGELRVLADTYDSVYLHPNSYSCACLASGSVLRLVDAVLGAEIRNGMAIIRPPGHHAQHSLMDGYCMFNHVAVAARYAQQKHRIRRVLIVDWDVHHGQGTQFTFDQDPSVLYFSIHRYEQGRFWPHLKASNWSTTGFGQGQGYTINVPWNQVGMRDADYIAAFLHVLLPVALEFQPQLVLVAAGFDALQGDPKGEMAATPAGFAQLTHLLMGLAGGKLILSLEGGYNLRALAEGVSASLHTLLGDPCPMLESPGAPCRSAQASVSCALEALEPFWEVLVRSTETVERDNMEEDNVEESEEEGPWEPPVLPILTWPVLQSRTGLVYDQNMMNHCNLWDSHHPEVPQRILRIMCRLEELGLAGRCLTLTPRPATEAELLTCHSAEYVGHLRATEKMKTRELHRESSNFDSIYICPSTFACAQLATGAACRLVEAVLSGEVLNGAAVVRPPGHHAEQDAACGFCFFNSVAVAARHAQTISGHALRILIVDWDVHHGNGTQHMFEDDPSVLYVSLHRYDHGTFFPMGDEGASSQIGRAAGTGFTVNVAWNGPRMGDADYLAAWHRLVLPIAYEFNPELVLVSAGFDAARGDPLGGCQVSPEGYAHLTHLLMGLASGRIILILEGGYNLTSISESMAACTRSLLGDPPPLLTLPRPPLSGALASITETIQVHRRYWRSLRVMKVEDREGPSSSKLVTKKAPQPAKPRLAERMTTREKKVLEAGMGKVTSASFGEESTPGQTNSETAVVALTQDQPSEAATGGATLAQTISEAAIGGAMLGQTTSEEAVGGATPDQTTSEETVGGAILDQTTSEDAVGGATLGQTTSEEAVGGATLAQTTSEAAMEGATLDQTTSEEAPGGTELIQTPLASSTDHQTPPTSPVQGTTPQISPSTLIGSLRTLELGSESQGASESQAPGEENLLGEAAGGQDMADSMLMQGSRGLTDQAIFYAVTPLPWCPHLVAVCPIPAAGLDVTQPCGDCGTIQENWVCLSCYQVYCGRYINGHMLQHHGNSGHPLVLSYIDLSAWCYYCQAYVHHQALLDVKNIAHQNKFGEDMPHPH", "assay": "Inhibition of recombinant full length HDAC6 (unknown origin) using Ac-peptide-AMC as substrate preincubated for 15 mins followed by substrate addition and measured after 1 hr by fluorescence assay"}, "[4]": {"molecular_target": "Histone deacetylase 7 (Homo sapiens, UniProt Q8WUI4)", "sequence (Q8WUI4 whole entry)": "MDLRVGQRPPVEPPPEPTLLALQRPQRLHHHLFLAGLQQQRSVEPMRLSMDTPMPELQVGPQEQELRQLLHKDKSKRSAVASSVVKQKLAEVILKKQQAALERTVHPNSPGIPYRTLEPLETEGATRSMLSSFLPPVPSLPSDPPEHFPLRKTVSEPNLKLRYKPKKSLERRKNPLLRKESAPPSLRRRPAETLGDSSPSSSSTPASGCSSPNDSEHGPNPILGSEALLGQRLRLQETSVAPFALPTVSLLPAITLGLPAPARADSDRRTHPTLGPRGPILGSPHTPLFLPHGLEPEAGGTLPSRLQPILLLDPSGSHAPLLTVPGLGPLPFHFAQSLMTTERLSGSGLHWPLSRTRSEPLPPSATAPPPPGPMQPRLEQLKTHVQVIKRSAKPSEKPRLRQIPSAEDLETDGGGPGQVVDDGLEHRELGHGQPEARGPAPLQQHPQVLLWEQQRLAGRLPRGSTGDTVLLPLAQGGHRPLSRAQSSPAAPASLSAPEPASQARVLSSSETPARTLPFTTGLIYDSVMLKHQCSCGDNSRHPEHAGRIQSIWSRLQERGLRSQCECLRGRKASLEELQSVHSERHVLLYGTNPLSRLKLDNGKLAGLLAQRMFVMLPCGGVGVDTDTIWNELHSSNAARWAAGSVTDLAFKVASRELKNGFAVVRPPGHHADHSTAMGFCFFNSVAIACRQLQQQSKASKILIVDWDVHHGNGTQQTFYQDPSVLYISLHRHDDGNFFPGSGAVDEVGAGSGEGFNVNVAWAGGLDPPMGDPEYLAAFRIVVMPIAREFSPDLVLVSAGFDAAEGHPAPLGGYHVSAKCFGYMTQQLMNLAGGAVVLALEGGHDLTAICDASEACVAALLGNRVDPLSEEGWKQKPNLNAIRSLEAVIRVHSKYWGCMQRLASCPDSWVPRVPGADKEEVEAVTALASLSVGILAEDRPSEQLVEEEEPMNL", "assay": "Inhibition of recombinant full length N-terminal GST-tagged human HDAC7 expressed in baculovirus expression system using Ac-peptide-AMC as substrate preincubated for 15 mins followed by substrate addition and measured after 1 hr by fluorescence assay"}, "[5]": {"molecular_target": "Histone deacetylase 9 (Homo sapiens, UniProt Q9UKV0)", "sequence (Q9UKV0 whole entry)": "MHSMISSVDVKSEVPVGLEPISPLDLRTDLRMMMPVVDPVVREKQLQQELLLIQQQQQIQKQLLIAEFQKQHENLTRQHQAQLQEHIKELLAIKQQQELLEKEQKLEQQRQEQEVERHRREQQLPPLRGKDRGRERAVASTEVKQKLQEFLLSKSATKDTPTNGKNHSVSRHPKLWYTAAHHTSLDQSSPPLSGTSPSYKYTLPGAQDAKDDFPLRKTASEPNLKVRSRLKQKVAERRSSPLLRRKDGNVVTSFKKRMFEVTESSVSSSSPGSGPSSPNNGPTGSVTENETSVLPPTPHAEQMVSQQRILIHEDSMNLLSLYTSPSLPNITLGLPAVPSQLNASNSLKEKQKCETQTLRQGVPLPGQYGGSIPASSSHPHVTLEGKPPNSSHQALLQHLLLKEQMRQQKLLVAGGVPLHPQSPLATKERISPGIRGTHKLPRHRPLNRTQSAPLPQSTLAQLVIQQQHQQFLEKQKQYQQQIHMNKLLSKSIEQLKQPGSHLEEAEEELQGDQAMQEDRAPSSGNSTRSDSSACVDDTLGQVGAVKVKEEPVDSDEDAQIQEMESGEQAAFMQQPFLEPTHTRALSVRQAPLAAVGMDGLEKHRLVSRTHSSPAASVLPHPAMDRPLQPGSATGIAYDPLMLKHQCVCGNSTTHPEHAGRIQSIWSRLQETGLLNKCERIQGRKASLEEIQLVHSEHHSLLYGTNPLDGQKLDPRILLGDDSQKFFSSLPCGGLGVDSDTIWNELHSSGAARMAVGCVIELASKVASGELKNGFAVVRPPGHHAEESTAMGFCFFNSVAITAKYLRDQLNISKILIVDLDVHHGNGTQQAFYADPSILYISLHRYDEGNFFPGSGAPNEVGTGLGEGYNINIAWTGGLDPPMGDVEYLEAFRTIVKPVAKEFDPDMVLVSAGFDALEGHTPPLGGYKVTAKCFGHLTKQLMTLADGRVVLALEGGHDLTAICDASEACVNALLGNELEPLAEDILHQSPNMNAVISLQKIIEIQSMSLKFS", "assay": "Inhibition of recombinant full length C-terminal His-tagged human HDAC9 expressed in baculovirus expression system using Ac-peptide-AMC as substrate preincubated for 15 mins followed by substrate addition and measured after 1 hr by fluorescence assay"}, "[6]": {"tested_on": "OCI-AML2", "assay": "Antiproliferative activity against human OCI-AML2 cells after 72 hrs by MTT assay", "assay_type": "functional, cell-based", "details": "OCI-AML2, 72 h"}, "[7]": {"molecular_target": "PI3-kinase p110-alpha/p85-alpha (Homo sapiens) (UniProt P27986+P42336)", "assay": "Inhibition of recombinant human full length N-terminal His-tagged/untagged p110alpha/p85alpha expressed in baculovirus expression system at 100 nM using PIP2 as substrate after 1 hr by Kinase-Glo reagent-based assay relative to control", "in_short": "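PI3Kα (p110α/p85α) incubated with PIP2 substrate and ATP in kinase buffer for 1 h at room temperature. Kinase-Glo reagent was then added for 15 min before luminescence read-out. Inhibition rate at 100 or 1000 nM is the mean of at least two experiments.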"}, "[8]": {"tested_on": "MV4-11", "assay": "Cell cycle arrest in human MV4-11 cells assessed as accumulation at G2/M phase at 5 nM after 24 hrs by propidium iodide/RNase staining-based FACS analysis (reference value: 18.79%)", "assay_type": "functional"}, "[9]": {"tested_on": "MV4-11", "assay": "Cell cycle arrest in human MV4-11 cells assessed as accumulation at G0/G1 phase at 10 nM after 24 hrs by propidium iodide/RNase staining-based FACS analysis (reference value: 44.79%)", "assay_type": "functional"}, "[10]": {"tested_on": "MM1.S", "assay": "Cell cycle arrest in human MM1S cells assessed as accumulation at G2/M phase at 1.25 nM after 24 hrs by propidium iodide/RNase staining-based FACS analysis (reference value: 26.29%)", "assay_type": "functional"}, "[11]": {"tested_on": "MM1.S", "assay": "Cell cycle arrest in human MM1S cells assessed as accumulation at G2/M phase at 2.5 nM after 24 hrs by propidium iodide/RNase staining-based FACS analysis (reference value: 26.29%)", "assay_type": "functional"}, "[12]": {"tested_on": "MM1.S", "assay": "Cell cycle arrest in human MM1S cells assessed as accumulation at G0/G1 phase at 5 nM after 24 hrs by propidium iodide/RNase staining-based FACS analysis (reference value: 49.22%)", "assay_type": "functional"}, "[13]": {"tested_on": "MM1.S", "assay": "Cell cycle arrest in human MM1S cells assessed as accumulation at S phase at 10 nM after 24 hrs by propidium iodide/RNase staining-based FACS analysis (reference value: 24.49%)", "assay_type": "functional"}, "[14]": {"tested_on": "MV4-11", "assay": "Induction of apoptosis in human MV4-11 cells assessed as necrotic cells at 20 nM after 48 hrs by Annexin V-FITC/propidium iodide staining-based flow cytometric analysis (reference value: 0.17%)", "assay_type": "functional"}, "[15]": {"tested_on": "MV4-11", "assay": "Induction of apoptosis in human MV4-11 cells assessed as late apoptotic cells at 40 nM after 48 hrs by Annexin V-FITC/propidium iodide staining-based flow cytometric analysis (reference value: 5.03%)", "assay_type": "functional"}, "[16]": {"tested_on": "MV4-11", "assay": "Induction of apoptosis in human MV4-11 cells assessed as necrotic cells at 40 nM after 48 hrs by Annexin V-FITC/propidium iodide staining-based flow cytometric analysis (reference value: 0.17%)", "assay_type": "functional"}, "[17]": {"tested_on": "MV4-11", "assay": "Induction of apoptosis in human MV4-11 cells assessed as necrotic cells at 80 nM after 48 hrs by Annexin V-FITC/propidium iodide staining-based flow cytometric analysis (reference value: 0.17%)", "assay_type": "functional"}, "[18]": {"tested_on": "MV4-11", "assay": "Induction of apoptosis in human MV4-11 cells assessed as necrotic cells at 160 nM after 48 hrs by Annexin V-FITC/propidium iodide staining-based flow cytometric analysis (reference value: 0.17%)", "assay_type": "functional"}, "[19]": {"tested_on": "MM1.S", "assay": "Induction of apoptosis in human MM1S cells assessed as necrotic cells at 80 nM after 48 hrs by Annexin V-FITC/propidium iodide staining-based flow cytometric analysis (reference value: 0.32%)", "assay_type": "functional"}, "[20]": {"molecular_target": "Histone deacetylase 1/2/3 (Homo sapiens) (UniProt Q13547+O15379+Q92769)", "assay": "Inhibition of HDAC1/2/3 in human MV4-11 cells assessed as increase in H3 acetylation after 6 hrs by Western blot analysis", "assay_type": "cell-based", "in_short": "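MV4-11 cells treated 6 h at 0.01, 0.1 or 1 μM. Whole-cell protein extracted in RIPA buffer and quantified by BCA. 30 μg protein run on SDS-PAGE and transferred to PVDF. Blocked 1 h in 5% milk, primary antibody overnight at 4 °C, HRP secondary 1 h, ECL detection. Acetyl-histone H3 and acetyl-α-tubulin probed, with GAPDH as loading control.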"}, "[21]": {"tested_on": "MM1.S", "assay": "Antitumor activity against human MM1S cells xenografted in NOD/SCID mouse assessed as tumor growth inhibition at 10 mg/kg, iv administered every 2 days for 5 days and measured every 2 days post last dose by caliper method relative to control", "assay_type": "functional", "details": "read-out: TGI", "in_short": "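MM1S xenografts were made with 10^7 cells in 100 μL serum-free RPMI 1640, injected s.c. into the right flank of female NOD/SCID mice aged 5-6 weeks. Mice were randomized at 100-200 mm3, 6 per group. Dosing was i.v. every 2 days in saline with 2.5% DMSO and 10% cyclodextrin at pH 9. Tumours were measured by caliper every 2 days (volume = length × width² × 0.5) and weighed at the end.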"}, "[22]": {"assay": "Toxicity against NOD/SCID mouse xenografted with human MM1S cells assessed as mouse survival at 10 mg/kg, iv administered every 2 days for 5 days", "assay_type": "organism-based", "details": "in vivo", "in_short": "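Female NOD/SCID mice, 5-6 weeks old, received 10^7 MM1S cells in 100 μL serum-free RPMI 1640 s.c. into the right flank. At 100-200 mm3 tumours they were randomised, 6 mice per group. Tumours were measured by caliper every 2 days. At the end, tumours were excised and weighed. Survivors are reported per group.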"}, "[23]": {"assay": "Toxicity against NOD/SCID mouse xenografted with human MV4-11 cells assessed as effect on body weight at 10 mg/kg, iv administered every 2 days for 6 days", "assay_type": "organism-based", "details": "in vivo", "in_short": "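MV4-11 cells (10^7 in 100 μL serum-free IMDM) were injected s.c. into the right flank of female NOD/SCID mice aged 5-6 weeks. Groups of 6 were randomised at 100-200 mm3. Dosing was i.v. every 2 days in physiological saline containing 2.5% DMSO and 10% cyclodextrin, pH 9. Tumours were measured by caliper every 2 days. Survivors were counted.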"}}}
{"smiles": "C[C@@H]1CN(C(=O)Nc2ccc(-c3nc(N4CCOCC4)c4cnn(CCCCCCC(=O)NO)c4n3)cc2)CCO1", "values": [{"measurement": "IC50", "setting": "[1]", "result": 17.2, "unit": "nM"}, {"measurement": "IC50", "setting": "[2]", "result": 0.61, "unit": "nM"}, {"measurement": "IC50", "setting": "[3]", "result": 1.8, "unit": "nM"}, {"measurement": "IC50", "setting": "[4]", "result": "> 1000", "unit": "nM"}, {"measurement": "IC50", "setting": "[5]", "result": "> 1000", "unit": "nM"}, {"measurement": "IC50", "setting": "[6]", "result": 9.01, "unit": "nM"}, {"measurement": "inhibition", "setting": "[7]", "result": 28.3, "unit": "%"}, {"measurement": "Activity", "setting": "[8]", "result": 13.99, "unit": "%"}, {"measurement": "Activity", "setting": "[9]", "result": 65.4, "unit": "%"}, {"measurement": "Activity", "setting": "[10]", "result": 24.1, "unit": "%"}, {"measurement": "Activity", "setting": "[11]", "result": 25.8, "unit": "%"}, {"measurement": "Activity", "setting": "[12]", "result": 57.95, "unit": "%"}, {"measurement": "Activity", "setting": "[13]", "result": 12.6, "unit": "%"}, {"measurement": "Activity", "setting": "[14]", "result": 2.84, "unit": "%"}, {"measurement": "Activity", "setting": "[15]", "result": 57.6, "unit": "%"}, {"measurement": "Activity", "setting": "[16]", "result": 2.05, "unit": "%"}, {"measurement": "Activity", "setting": "[17]", "result": 1.86, "unit": "%"}, {"measurement": "Activity", "setting": "[18]", "result": 1.13, "unit": "%"}, {"measurement": "Activity", "setting": "[19]", "result": 1.78, "unit": "%"}, {"measurement": "inhibition", "setting": "[20]", "result": "Dose-dependent effect"}, {"measurement": "inhibition in vivo at 10 mg/kg", "setting": "[21]", "result": 48.1, "unit": "%"}, {"measurement": "Activity", "setting": "[22]", "result": "Non-Toxic"}, {"measurement": "Activity", "setting": "[23]", "result": "Non-Toxic"}]}
